# Experimental data as given in ChEMBL document CHEMBL4152354, “A reusable magnetic nickel nanoparticle based catalyst for the aqueous synthesis of diverse heterocycles and their evaluation as potential anti-bacterial agent” (2018).
# What was measured:
# Format in all cases: functional
# [1] = tested on: Klebsiella pneumoniae; experiment: Antibacterial activity against Klebsiella pneumoniae MTCC 109 after 18 hrs by TTC staining based broth microdilution method; details: MTCC 109, 18 h
# Method in brief: (§1)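 Broth microdilution in Mueller-Hinton broth. 50 µl of inoculum from a 0.5 McFarland suspension was added to 50 µl of compound, giving final concentrations of 0.024–400 mg/ml in DMSO. Sealed plates were incubated at 37°C for 18 h, then 50 µl of 0.5% TTC was added for 1 h in the dark. MIC was the lowest concentration with no visible growth (well stays clear). Triplicate; mean ± SD.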
# [2] = tested on: Bacillus cereus; experiment: Antibacterial activity against Bacillus cereus MTCC 430 assessed as zone of inhibition at 100 uL after 24 hrs by agar well-diffusion method
# Method in brief: (§2)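 Mueller-Hinton agar plates swabbed with a bacterial suspension adjusted to 1.5×10^8 CFU/ml. Each 5 mm well received 100 µl of compound, and plates were incubated at 37°C for 24 h. Chloramphenicol (30 mcg) was the positive control and DMSO the negative control. Inhibition zones around wells were measured manually, in triplicate.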
# [3] = tested on: Streptococcus pyogenes; experiment: Antibacterial activity against Streptococcus pyogenes MTCC 1925 assessed as zone of inhibition at 100 uL after 24 hrs by agar well-diffusion method; method in brief: as §2
# [4] = tested on: Escherichia coli; experiment: Antibacterial activity against Escherichia coli MTCC 730 assessed as zone of inhibition at 100 uL after 24 hrs by agar well-diffusion method; method in brief: as §2
# [5] = tested on: Bacillus cereus; experiment: Antibacterial activity against Bacillus cereus MTCC 430 after 18 hrs by TTC staining based broth microdilution method; details: MTCC 430, 18 h; method in brief: as §1
# [6] = tested on: Salmonella enterica; experiment: Antibacterial activity against Salmonella enterica MTCC 735 assessed as zone of inhibition at 100 uL after 24 hrs by agar well-diffusion method
# [7] = tested on: Klebsiella pneumoniae; experiment: Antibacterial activity against Klebsiella pneumoniae MTCC 109 assessed as zone of inhibition at 100 uL after 24 hrs by agar well-diffusion method; method in brief: as §2
structure (smiles),measurement,setting,value
O=C(N[C@H](CO)[C@H](O)c1ccc([N+](=O)[O-])cc1)C(Cl)Cl [CHLORAMPHENICOL],MIC,[1],90 µg/mL
same,inhibition zone (IZ),[2],22 mm
same,inhibition zone (IZ),[3],36 mm
same,inhibition zone (IZ),[4],35 mm
same,MIC,[5],90 µg/mL
same,inhibition zone (IZ),[6],17 mm
same,inhibition zone (IZ),[7],33 mm
